# Compound activity deposited in PubChem by Johns Hopkins Ion Channel Center.
# Rows were chosen to be rich in hits. Some 2.3% of all compounds tested hit in one or more screens of this group.
# TRPC6 inhibitor = blocks the mouse TRPC6 cation channel; Q61143; hit rate 1.1% among 310,000; AID 2553; HEK293-TRPC6, membrane potential dye, ACh-evoked depolarization; stronger effect = lower value; B-score at 10 µM;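 active = B-score under library mean minus 3 SD, initial fluorescence not abnormally high, positive integrated signal ratio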;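 also: B-score derived from integrated fluorescence ratio over the kinetic read; more negative B-score means stronger inhibition of depolarization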
# TRPC4 potent = allosteric potentiators of mouse TRPC4 channel; HEK293 TRPC4beta/mu-opioid, DAMGO EC20, Fluo-4 Ca2+ flux; stronger effect = higher value; B-score at 10 µM; hit rate 0.42% among 310,000;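 active = B-score of calcium response area above 5 SD of library B-scores, with initial fluorescence ratio within 5 SD of library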;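 also: B-score of integrated fluorescence ratio over time as area under calcium response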
# TRPC4 agonist = TRPC4 (mouse) channel activation; Q9QUQ5; HEK293 TRPC4beta/mu-opioid, Fluo4 calcium fluorescence; stronger effect = higher value; B-score at 10 µM; hit rate 0.49% among 310,000; AID 2237;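 active = B-score above 5 SD of library B-scores, and initial fluorescence ratio not above library mean plus 5 SD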;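 also: positive B-score marks a calcium rise read as TRPC4 activation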
#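 System – HEK293 cells stably co-expressing mouse TRPC4beta and mu-opioid receptor · Signal – Fluo4 calcium-sensitive dye fluorescence, kinetic, 1 Hz baseline · Benchmarks – buffer (low) and maximal DAMGO (high) · Read-out – B score of integrated fluorescence ratio per well · Incubation – dye loading 45 min room temperature, 110 s kinetic read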
# TRPC4 inh = inhibitors of mouse TRPC4 channel | Q9QUQ5 | HEK293 TRPC4beta/mu-opioid, DAMGO-evoked Fluo4 calcium flux; stronger effect = lower value | B-score at 10 µM | hit rate 0.39% among 300,000;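 active = B-score over 3 SD under the library average, no early fluorescence shift, positive overall ratio signal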
#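 Assay system: HEK293 cells with stable TRPC4beta plus mu-opioid receptor expression. Dosing: single dose. Measured by: Fluo4 Ca2+ flux fluorescence. Also added: DAMGO in two steps, submaximal then maximal. Read-out: B score from integrated Fluo4 fluorescence ratio.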
# TRPC6 activator = mouse TRPC6 channel activation; Q61143; HEK293-TRPC6 membrane potential dye fluorescence; stronger effect = higher value; B-score at 10 µM; hit rate 0.13% among 310,000; AID 2550;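 active = B-score of the integrated fluorescence ratio above library mean plus 3 SD, and starting fluorescence ratio within library mean plus 5 SD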;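 also: higher score means more depolarization so channel activation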
# TRPC4 spec 2 = mouse TRPC4 off-target activity of TRPC6 inhibitors, second screen | shares compounds with TRPC6 inhibitor | AID 2776 | inhibition, % at 10 µM | HEK293 TRPC4/MOR, membrane potential dye fluorescence; channel activated by saturating DAMGO dose | hit rate 42% among 920;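 active = compounds whose fluorescence signal differed from control wells by over 3 SD, either direction, in both duplicate plates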
# TRPC4 spec = selectivity of TRPC6 inhibitors: effect on mouse TRPC4 | AID 2777 | hit rate 61% among 920 | activity change, negative = inhibition, % at 10 µM | HEK293 TRPC4/mu-opioid, membrane potential fluorescence | shares compounds with TRPC6 inhibitor;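 active = rise or fall in signal beyond 3 SD of buffer-only wells in both replicate plates, either sign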;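 also: integrated kinetic ratio of fluorescence range over baseline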
# HEK293 MPD ctr 2-1 = second counter-screen for TRPC6 inhibitors: parental HEK293 cells. hit rate 31% among 920. signal change vs control, % at 10 µM. parental HEK293 membrane potential dye fluorescence; maximal acetylcholine challenge after compound addition. shares compounds with TRPC6 inhibitor;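 active = membrane potential signal moving either way by over 3 SD of the maximum-effect control, in both duplicate plates, meaning non-specific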
# HEK293 MPD ctr-1 = parental HEK293 nonspecific activity of TRPC6 inhibitors; shares compounds with TRPC6 inhibitor; parental HEK293 membrane potential dye fluorescence; membrane potential signal change, % at 10 µM; hit rate 60% among 920;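 active = membrane potential signal shifting up or down by more than 3 SD of buffer-only wells, on both duplicate plates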
# HEK293 MPD ctr-2 = parental HEK293 nonspecific activity of TRPC6 modulators; shares compounds with TRPC6 inhibitor; membrane potential dye fluorescence; membrane potential signal change, % at 10 µM; hit rate 51% among 2,400;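 active = membrane potential signal moves up or down beyond 5 SD from buffer-only wells, on both duplicate plates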
# HEK293 MPD ctr 2-2 = second counter-screen for TRPC6 modulators: effect in parental HEK293 cells; membrane potential dye fluorescence; after compound, maximal acetylcholine stimulation; shares compounds with TRPC6 inhibitor; AID 488926; inhibition, % at 10 µM; hit rate 14% among 2,400;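 active = membrane potential signal drops by more than 5 SD from the mean control signal, in both duplicate plates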;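 also: plate controls were acetylcholine ECmax control wells for no effect and buffer only wells for full effect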
# TRPC4 ctr mod = mouse TRPC4 off-target activity of TRPC6 modulators | shares compounds with TRPC6 inhibitor | HEK293 TRPC4/mu-opioid, membrane potential fluorescence | percent change from control (negative = decrease, positive = increase), % at 10 µM | hit rate 69% among 2,400;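 active = membrane potential signal moved up or down beyond 5 SD of buffer control wells, in both duplicate plates, actives on both sides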;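 also: plate controls were assay buffer wells for no effect and DAMGO maximal-effect wells for full effect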
# TRPC4 ctr inh 2 = mouse TRPC4 off-target activity of TRPC6 modulators, second screen. shares compounds with TRPC6 inhibitor. HEK293 TRPC4/mu-opioid, membrane potential dye fluorescence; stimulated with maximal-effect DAMGO. inhibition, % at 10 µM. hit rate 55% among 2,400;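 active = drop in membrane potential signal beyond 5 SD of the control wells in both duplicate plates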;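 also: TRPC4 counter screen for TRPC6 hits run under conditions tuned for TRPC6 not TRPC4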
# TRPC6 block conf = confirmation of mouse TRPC6 inhibitors | shares compounds with TRPC6 inhibitor | hit rate 43% among 3,300 | inhibition, % at 10 µM | AID 488960 | HEK293-TRPC6, membrane potential dye, ACh-evoked depolarization;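 active = fluorescence ratio falls more than 5 SD below the full-stimulation control mean, in both duplicate runs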;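 also: integrated fluorescence ratio of peak minus minimum over baseline after agonist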
# TRPC6 act conf = confirmation of mouse TRPC6 activators. activation, % at 10 µM. hit rate 11% among 2,800. shares compounds with TRPC6 inhibitor. HEK293-TRPC6 membrane potential dye fluorescence, FDSS. AID 488961;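 active = ratio signal rise beyond 5 SD above unstimulated control wells' mean, seen in both duplicate runs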;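 also: plate controls were buffer EC0 wells for no effect and acetylcholine ECmax response for full effect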
# Starred values were filed as active, the others as inactive; i = inactive; / = not tested or not shown.
SMILES,TRPC6 inhibitor,TRPC4 potent,TRPC4 agonist,TRPC4 inh,TRPC6 activator,HEK293 MPD ctr-2,HEK293 MPD ctr 2-2,TRPC4 ctr mod,TRPC4 ctr inh 2,TRPC6 block conf,TRPC6 act conf,others
CSCCC(NS(=O)(=O)c1ccc2c(c1)oc(=O)n2C)C(=O)NC1CCCCC1 (stereo not drawn),i,i,i,i,i,/,/,/,/,/,/,
CCOc1ccc2c(C)nc(NC3=NC(C)(C)C=C(C)N3)nc2c1,-5.13*,i,i,-9*,i,i,i,i,i,i,i,
O=C(Nc1nc2ccccc2[nH]1)Nc1ccccc1F,i,i,i,i,i,/,/,/,/,/,/,
Cc1ccc(C[n+]2cc(-c3ccc(Cl)cc3)n3c2CCC3)cc1,-5.61*,i,i,-7*,i,-96.5%*,i,-17.5%*,30.0%*,i,i,
Cc1cc([N+](=O)[O-])c2c(c1C)C1C=CCC1C(c1ccccn1)N2 (stereo not drawn),i,i,i,i,i,/,/,/,/,/,/,
Cc1ccccc1C(=O)N1CCN(c2ccc([N+](=O)[O-])c(N3CCOCC3)c2)CC1,-5.37*,i,i,i,i,i,i,i,i,i,i,
COc1cccc2oc3ccc(C#CC4(N)CCCCC4)cc3c(=O)c12,-10.8*,i,i,i,i,/,/,/,/,i,i,TRPC4 spec 2=68.5%*;TRPC4 spec=i;HEK293 MPD ctr 2-1=237.0%*;HEK293 MPD ctr-1=i
Cc1ccc(-c2nnc(SCC(=O)NNC(=O)COc3cccc(C)c3)n2C)cc1,i,i,i,i,i,/,/,/,/,/,/,
CN1CCN(Cc2ccc(Sc3ccc(Cl)cc3)c([N+](=O)[O-])c2)CC1,-6.52*,i,i,i,i,i,i,-13.5%*,52.5%*,43.5%*,i,
CCC(C)NC(=S)Nc1ccc2nc(N3CCOCC3)cc(C)c2c1 (stereo not drawn),i,i,i,i,i,/,/,/,/,/,/,
Cc1nc(C(=O)NC(C)C)nn1-c1cc(Cl)cc(Cl)c1,i,i,i,i,i,/,/,/,/,/,/,
COc1ccc(/C=C/C(=O)Nc2ccccc2C(=O)NCC(c2ccc(OC)cc2)N(C)C)cc1 (stereo not drawn),-6.82*,i,48*,-7*,i,/,/,/,/,i,i,TRPC4 spec 2=12.0%*;TRPC4 spec=49.0%*;HEK293 MPD ctr 2-1=i;HEK293 MPD ctr-1=i
COc1cccc2c3c(c(C)nc12)CCN3c1ccccc1,-8.49*,i,i,i,i,-182.5%*,i,-33.0%*,72.0%*,68.5%*,i,
O=C(NCc1cccc(Br)c1)C1CC2Cn3c(nc4ccccc43)C2N1c1ccccc1 (stereo not drawn),i,i,i,i,i,/,/,/,/,/,/,
